Bioassay records: PubChem BioAssay, several laboratories
Only some compounds are listed: those with a hit (about 1.3% of all), similar ones and a draw of the others.
CHT inh: inhibits the human high affinity choline transporter; Q9GZV3; CHT-expressing cells, membrane potential dye, choline response; active compounds read low; B-score at 10 µM; hit rate 0.86% among 310,000;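 active = B-score over 3 SD under the library average, and starting fluorescence ratio not unusually high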;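 note: choline stimulus applied at its EC90 after an EC20 pre-addition; B-score computed on integrated fluorescence ratio after choline addition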
CHT allo act: human CHT allosteric activation; Q9GZV3; B-score at 10 µM; CHT-expressing cells, membrane potential dye, choline EC20; active compounds read high; LV-AA mutant CHT in HEK293 cells; hit rate 0.49% among 310,000;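 active = initial fluorescence not abnormally high and integrated response B-score, plate-corrected, over 3 SD above library mean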
procasp7 counter: counter-screen for procaspase-3 activators: activators of human procaspase-7 | recombinant procaspase-7, Ac-DEVD-pNA absorbance 405 nm; D23A/D198A/D206A triple mutant, cannot self-cleave; scale: DMSO 0, 5 µM enzyme 100 | hit rate 0.093% among 330,000 | AID 463210 | P55210 | activation, % at 8.5 µM;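 active = percent activation above the screen-wide mean plus 3 SD, cut at about 25% in these data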
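System: Uncleavable procaspase-7 mutant enzyme; Amount: 2 µM procaspase-7 mutant as dispensed; Schedule: 1 h compound preincubation, 2 h substrate cleavage, 25 °C; Measured by: 405 nm absorbance of p-nitroaniline; Evaluation: percent activation from buffer-corrected 0–120 min absorbance change; Control set: low DMSO alone, high DMSO plus 5 µM PC-7.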
procasp3 activ: activators of human procaspase-3 | P42574 | recombinant procaspase-3 D3A, Ac-DEVD-pNA absorbance 405 nm | activation, % at 8.5 µM | hit rate 0.11% among 330,000;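 active = activation above the mean of all tested compounds plus 3 SD, cut at about 21% in these data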;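 note: 0% = DMSO alone and 100% = DMSO wells spiked with extra 5 µM PC-3 D3A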
Target sequence (P42574 whole entry D9A/D28A/D175A): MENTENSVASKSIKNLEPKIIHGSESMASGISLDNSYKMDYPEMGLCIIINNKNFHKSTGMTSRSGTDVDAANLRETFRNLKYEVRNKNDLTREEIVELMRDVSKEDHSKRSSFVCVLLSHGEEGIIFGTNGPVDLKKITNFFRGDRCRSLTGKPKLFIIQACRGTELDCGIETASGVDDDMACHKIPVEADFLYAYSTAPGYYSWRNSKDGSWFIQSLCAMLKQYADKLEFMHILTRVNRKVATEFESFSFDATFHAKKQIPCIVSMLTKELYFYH
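Test system: Procaspase-3 D3A mutant, all three cleavage aspartates alanine | Dosing: Single dose, 8.5 µM nominal compound, 0.8% DMSO | Schedule: 1 h preincubation, 2 h reaction | Technique: 405 nm absorbance of p-nitroaniline, reads at 0 and 120 min | Repeats: One well per compound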
CHT activ conf: human CHT activation, confirmatory screen; activation, % at 10 µM; shares compounds with CHT allo act; hit rate 91% among 2,500; CHT-expressing cells, membrane potential dye fluorescence (FDSS); % of choline EC20–EC90 response window; HEK293 expressing CHT LV-AA mutant; choline added at its EC20;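 active = primary screen active, with duplicate mean activation above negative control mean plus 3 SD, cut at about 11% in these data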
HEK293 MP dye: counter-screen for CHT activators: effect in parental HEK293 cells | ratio readout change at 10 µM, hits read low | membrane potential dye fluorescence (FDSS); measured after EC20 choline addition | shares compounds with CHT allo act | AID 623908 | hit rate 62% among 2,500;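 active = duplicate-averaged ratio beyond 3 SD from buffer wells, up or down, though filed actives are nearly all decreases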
* marks the source's active call; other numbers are inactive results; i = inactive; . = no result shown.

SMILES	CHT inh	CHT allo act	procasp7 counter	procasp3 activ	CHT activ conf	HEK293 MP dye
Cc1cnc(C(=O)Nc2cc(S(=O)(=O)N3CCOCC3)ccc2N2CCN(C)CC2)cn1	i	9.7*	7	-1	51*	-57*
Cc1cc(N2CCOCC2)nc2cc(O)ccc12	i	9.2*	4	0	74*	-45*
COc1cc(C(=O)Nc2cccc(C)c2C)ccc1OCC(=O)N1CCOCC1	.	.	-1	3	.	.
COc1ccccc1C(=O)NC(=O)CSc1nnc(C)s1	i	i	-2	-1	.	.
CC(=O)N1CCN(C(=O)COC(=O)c2oc3ccccc3c2C)CC1	.	.	-1	5	.	.
COc1ccc(-c2nnc3ccc(SCC(N)=O)nn23)cc1OC	i	i	-1	0	31*	-31*
CCCn1c(=N)c(C#N)cc2c(=O)n3cccc(C)c3nc21	i	8.3*	-16	-26	49*	-38*
CCOC(=O)c1c(NC(=O)Cc2ccccc2)sc2c1CCN(C)C2	i	i	5	-1	.	.
O=C(NNC(=O)C12CC3CC(CC(C3)C1)C2)c1ccccc1[N+](=O)[O-]	i	i	-8	1	.	.
O=C(NCc1ccc(Cl)cc1)c1ncn[nH]1	i	i	-1	3	.	.
O=[N+]([O-])c1ccc(N2CCN(c3ccccc3F)CC2)c(S(=O)(=O)N2CCOCC2)c1	i	6.2*	-2	9	34*	i
NC(=O)c1ccccc1NC(=S)NC(=O)CCc1ccccc1	i	i	-5	-1	9	i
Cc1cc(N2CCN(C(=O)Nc3ccccc3C#N)CC2)c2ccccc2n1	i	i	.	.	56*	-82*
CCOC(=O)C1CCCN(C(=O)c2ccc3c(c2)OCO3)C1 (stereo not given)	i	i	5	6	.	.
Cc1nc2ccc(S(=O)(=O)NCC(=O)Nc3ccc(F)cc3)cc2s1	i	i	-1	-4	.	.
CCOc1ncccc1C(=O)OCC(=O)N(CC(C)C)c1c(N)n(Cc2ccccc2)c(=O)[nH]c1=O	i	i	-6	0	.	.
COc1ccc(C(O)c2nccc3cc(OC)c(OC)cc23)cc1OC (stereo not given)	i	9.2*	2	1	59*	-74*
Cc1cccc(Cn2c(SCCN3CCCCC3)nc3c2c(=O)[nH]c(=O)n3C)c1	i	9*	-1	4	61*	-62*
CN(CCOc1ccccc1)C(=O)c1ccc(N2CCCC2)c([N+](=O)[O-])c1	i	i	-4	-3	.	.
COc1ccc(CN(C)C(C)C(=O)Nc2ccc(S(=O)(=O)N3CCCCC3)cc2)cc1F (stereo not given)	.	.	2	4	.	.
Cc1cccc(CCNC(=O)C2CCN(S(=O)(=O)N3CCOCC3)CC2)c1	i	i	13	2	.	.
CC(C)C(=O)N1CCC2(CC1)Oc1ccc(Cl)cc1C(=O)C21CC(c2ccccc2)=NO1 (stereo not given)	i	i	-5	-1	6	i
CC/C(=C/c1sc2ccc(C)cc2[n+]1CCCS(=O)(=O)[O-])SC	i	6.8*	-17	-18	48*	i
CN(CC(=O)Nc1cccc(F)c1)C(=O)c1cc([N+](=O)[O-])ccc1N1CCCCC1	i	i	-12	-14	17*	i
COCCNc1cc(C)c(C#N)c2nc3ccccc3n12	i	i	3	-1	24*	-49*
SMILES	CHT inh	CHT allo act	procasp7 counter	procasp3 activ	CHT activ conf	HEK293 MP dye
COc1ccc(OC)c(C(c2nnnn2CCc2ccccc2)N2CCN(c3ccccc3)CC2)c1 (stereo not given)	i	i	-2	-4	.	.
Cc1ccc(S(=O)(=O)c2cn(C)c3cc(N4CCN(C)CC4)c(F)cc3c2=O)c(C)c1	i	9.1*	9	-4	74*	-84*
CC(=O)c1cccc(NC(=O)c2cc3ccccn3n2)c1	i	i	8	11	35*	-27*
Cc1cccn2c(=O)c3cc(C(=O)NC4CCS(=O)(=O)C4)sc3nc12 (stereo not given)	i	6.4*	1	-1	51*	-43*
CCn1cc(C(=O)N2CCN(c3ccc(OC)cc3)CC2)c(=O)c2cc(S(=O)(=O)N3CCOCC3)ccc21	i	i	6	10	.	.
COc1ccc(-c2cc(C(F)F)n3ncc(C(=O)N4CCCCC4)c3n2)cc1	i	i	12	-1	.	.
Cc1cc2[nH]c(=O)c(=O)[nH]c2cc1S(=O)(=O)Nc1ccccc1F	i	7.7*	1	-2	3	i
